In ChEMBL document CHEMBL4270571, “6-Biphenylmethyl-3-hydroxypyrimidine-2,4-diones potently and selectively inhibited HIV reverse transcriptase-associated RNase H” (Eur J Med Chem, 2018):

Tests used:
[1] = target: Human immunodeficiency virus type 1 reverse transcriptase (Human immunodeficiency virus 1, UniProt Q72547); assay: Inhibition of recombinant HIV1 reverse transcriptase RNase H expressed in Escherichia coli JM109 using RNA/DNA duplex substrate HTS1 as substrate
Gag-Pol polyprotein = Gag-Pol polyprotein (Human immunodeficiency virus type 1 group M subtype B (isolate HXB2)(HIV-1), UniProt P04585); assay: Inhibition of recombinant HIV1 reverse transcriptase polymerase expressed in Escherichia coli JM109 assessed as decrease in extension of 18 nucleotide DNA primer annealed to 100 nucleotide DNA template measured after 30 mins; parameters: species or system Human immunodeficiency virus 1
Method in brief: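 18-nt DNA primer annealed to 100-nt DNA template (40 nM) was extended by 20 nM RT with dNTPs in 50 mM Tris pH 7.8, 50 mM NaCl, 1% DMSO, with increasing compound concentrations. Reactions were started with 6 mM MgCl₂, run 30 min at 37 °C, and stopped with EDTA. dsDNA formed was quantified by fluorescent dye (ex/em 504/531 nm), and dose-response data were fitted to a logistic curve.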

[2] = target: Human immunodeficiency virus type 1 integrase (Human immunodeficiency virus 1, UniProt Q7ZJM1); assay: Inhibition of HIV integrase strand transfer activity expressed in Escherichia coli BL21 (DE3) using 5' biotin ATGTGGAAAATCTCTAGCA primer annealed with ACTGCTAGAGATTTTCCACAT 3' Cy5 template preincubated for 10 mins followed by primer/template addition measured after 30 mins by fluorescence assay
Human immunodeficiency virus type 1 integrase, sequence (Q7ZJM1 whole entry): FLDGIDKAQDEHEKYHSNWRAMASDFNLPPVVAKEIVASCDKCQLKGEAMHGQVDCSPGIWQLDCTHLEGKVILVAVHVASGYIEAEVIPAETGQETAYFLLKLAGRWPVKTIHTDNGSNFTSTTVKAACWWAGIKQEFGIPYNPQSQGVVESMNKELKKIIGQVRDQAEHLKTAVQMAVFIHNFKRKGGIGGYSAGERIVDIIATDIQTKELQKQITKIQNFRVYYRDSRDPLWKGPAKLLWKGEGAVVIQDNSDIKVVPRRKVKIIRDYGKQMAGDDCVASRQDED
Method in brief: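 Purified HIV integrase in 10 mM HEPES pH 7.5, 10% glycerol, 10 mM MnCl₂, 1 mM DTT, with compounds in duplicate at 0.13–100 (final), 10 min at 25 °C. 500 nM biotin/Cy5 oligo duplex added, 30 min at 37 °C, EDTA quench. Products captured on streptavidin beads, washed, NaOH-denatured, formamide-eluted, read at 635/675.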

[3] = tested on: Human immunodeficiency virus 1; assay: Antiviral activity against HIV1 infected in human P4R5 cells assessed as reduction in viral infection preincubated with cells for 24 hrs followed by viral infection measured after 48 hrs by fluorescence based MAGI assay; format: functional, organism-based
Method in brief: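 P4R5 indicator cells were seeded at 4 × 10³ per well in DMEM/10% FBS with puromycin. They were pretreated for 24 h with 1% DMSO or a range of compound concentrations, then infected with HIV-1 at an MOI of 1.25 for another 48 h. Cells were lysed and β-galactosidase was read by fluorescence with MUG substrate. EC50 is given as mean ± SD of at least two independent experiments.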

[4] = Cytotoxicity against human P4R5 cells assessed as reduction in cell viability after 72 hrs by XTT assay; format: cell-based
Method in brief: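 P4R5 cells seeded at 4 × 10³ per well in DMEM/10% FBS with puromycin ([…]). Cells treated with 1% DMSO or varying compound concentrations for 72 h, then viability read by XTT kit. CC50 = concentration giving 50% cell death, mean from at least two independent experiments.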

[5] = Selectivity ratio of CC50 for human P4R5 cells to EC50 for HIV1 infected in human P4R5 cells; format: toxicity, cell-based
Method in brief: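 P4R5 indicator cells, 4 × 10³ per well in DMEM/10% FBS with puromycin. […] Cytotoxicity arm: uninfected cells, compound for 72 h, XTT read-out; CC50 is 50% cell death. Each value is mean ± SD of ≥2 independent experiments.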

Row | Structure (SMILES) | IC50 [1] | IC50 (Gag-Pol polyprotein) | IC50 [2] | EC50 [3] | CC50 [4] | Ratio CC50/EC50 [5]
1 | CC(C)c1c(Cc2ccccc2)n(COCCc2ccc(F)cc2)c(=O)n(O)c1=O | 2.8 µM | – | – | – | – | –
2 | CCc1c(Cc2ccccc2)c(=O)n(O)c(=O)n1COCc1ccc(F)cc1 | 15 µM | – | – | – | – | –
3 | O=c1cc(Cc2ccc(-c3ccc(C(F)(F)F)cc3C(F)(F)F)cc2)[nH]c(=O)n1O | 0.085 µM | > 10 µM | > 100 µM | > 20 µM | > 100 µM | –
4 | CC(C)c1c(Cc2ccccc2)n(CCc2ccc(F)cc2)c(=O)n(O)c1=O | 6.6 µM | – | – | – | – | –
5 | O=c1cc(Cc2cccc(-c3ccccc3)c2)[nH]c(=O)n1O | 0.016 µM | > 10 µM | > 100 µM | 9.6 µM | 16 µM | –
6 | CC(C)c1c(Cc2ccccc2)n(COCc2ccc(F)cc2)c(=O)n(C)c1=O | 7 µM | – | – | – | – | –
7 | CC(C)c1c(Cc2ccccc2)n(COCc2ccc(F)cc2F)c(=O)n(O)c1=O | 1.8 µM | – | – | – | – | –
8 | CCOCn1c(Cc2ccc(-c3ccc(C(F)(F)F)cc3)cc2)cc(=O)n(O)c1=O | 2.1 µM | – | – | – | – | –
9 | O=c1cc(Cc2ccc(-c3cc(Cl)cc(C(F)(F)F)c3)cc2)[nH]c(=O)n1O | 0.015 µM | > 10 µM | > 100 µM | > 20 µM | > 100 µM | –
10 | O=c1cc(Cc2ccc(-c3cccc(C(F)(F)F)c3)cc2)[nH]c(=O)n1O | 0.025 µM | > 10 µM | > 100 µM | > 20 µM | > 100 µM | –
11 | CC(C)c1c(Cc2ccc(F)cc2)n(Cc2ccc(F)cc2)c(=O)n(O)c1=O | 13 µM | – | – | – | – | –
12 | CC(C)c1c(Cc2ccccc2)n(Cc2ccccc2)c(=O)n(O)c1=O | 15 µM | – | – | – | – | –
13 | CCOCn1c(Cc2ccccc2)c(C(C)C)c(=O)n(O)c1=O | 6.8 µM | – | – | – | – | –
14 | CCc1c(-c2ccc(F)cc2)n(COCc2ccc(F)cc2)c(=O)n(O)c1=O | 17 µM | – | – | – | – | –
15 | O=c1cc(Cc2ccc(-c3ccc(Cl)c(F)c3)cc2)[nH]c(=O)n1O | 0.0094 µM | > 10 µM | > 100 µM | 15 µM | 59 µM | –
16 | O=c1cc(Cc2ccc(-c3ccccc3)cc2)[nH]c(=O)n1O | 0.016 µM | > 10 µM | > 100 µM | 10 µM | 11 µM | –
17 | CCOCn1c(Cc2ccc(-c3ccccc3)cc2)c(C)c(=O)n(O)c1=O | 6.2 µM | – | – | – | – | –
18 | O=c1cc(Cc2cccc(Br)c2)[nH]c(=O)n1O | 0.013 µM | > 10 µM | > 100 µM | > 20 µM | 63 µM | –
19 | CC(C)c1c(Cc2ccccc2)n(COCCCCc2ccc(F)cc2)c(=O)n(O)c1=O | 1.8 µM | – | – | – | – | –
20 | O=c1cc(Cc2ccc(-c3cccc(Cl)c3)cc2)[nH]c(=O)n1O | 0.016 µM | > 10 µM | > 100 µM | > 20 µM | > 100 µM | –
21 | O=c1cc(Cc2cccc(-c3ccc(Cl)cc3)c2)[nH]c(=O)n1O | 0.012 µM | > 10 µM | > 100 µM | 7.6 µM | 27 µM | 4 to 6
22 | O=c1cc(Cc2ccc(-c3ccc(F)cc3F)cc2)[nH]c(=O)n1O | 0.015 µM | > 10 µM | > 100 µM | 5.6 µM | 11 µM | –
23 | CCOCn1c(Cc2ccc(-c3cc(OC)cc(OC)c3)cc2)c(C)c(=O)n(O)c1=O | 6.7 µM | – | – | – | – | –
24 | O=c1cc(Cc2cccc(-c3cccc(C(F)(F)F)c3)c2)[nH]c(=O)n1O | 0.037 µM | > 10 µM | > 100 µM | > 20 µM | > 100 µM | –

Row | Structure (SMILES) | IC50 [1] | IC50 (Gag-Pol polyprotein) | IC50 [2] | EC50 [3] | CC50 [4] | Ratio CC50/EC50 [5]
25 | CC(C)c1c(Cc2ccc(F)cc2)n(Cc2ccccc2)c(=O)n(O)c1=O | 10 µM | – | – | – | – | –
26 | CC(C)c1c(Cc2ccccc2)n(COCc2cccc(Cl)c2F)c(=O)n(O)c1=O | 0.9 µM | – | – | – | – | –
27 | O=c1cc(Cc2ccc(Br)cc2)[nH]c(=O)n1O | 0.011 µM | > 10 µM | > 100 µM | > 20 µM | 64 µM | –
28 | CC(C)c1c(Cc2ccccc2)n(COCc2ccc(F)cc2)c(=O)n(O)c1=O | 2.1 µM | – | – | – | – | –
29 | CCOCn1c(Cc2ccc(-c3ccccc3)cc2)cc(=O)n(O)c1=O | > 5 µM | – | – | > 20 µM | > 100 µM | –
30 | COc1ccc(-c2cccc(Cc3cc(=O)n(O)c(=O)[nH]3)c2)cc1F | 0.0077 µM | > 10 µM | > 100 µM | 12 µM | 20 µM | –
31 | O=c1cc(Cc2cccc(-c3cccc(Cl)c3)c2)[nH]c(=O)n1O | 0.02 µM | 10 µM | > 100 µM | 11 µM | 62 µM | 4 to 6
32 | O=c1cc(Nc2ccc(-c3ccccc3)cc2)[nH]c(=O)n1O | – | 2 µM | – | – | – | –
33 | CC(C)c1c(Cc2ccccc2)n(CCCCc2ccc(F)cc2)c(=O)n(O)c1=O | 0.9 µM | – | – | – | – | –
34 | COc1ccc(-c2ccc(Cc3cc(=O)n(O)c(=O)[nH]3)cc2)cc1F | 0.0076 µM | > 10 µM | > 100 µM | 11 µM | 49 µM | 4 to 6
35 | CC(C)c1c(Cc2ccc(F)cc2)n(COCc2ccc(F)cc2)c(=O)n(O)c1=O | 6.2 µM | – | – | – | – | –
36 | O=c1cc(Cc2ccc(-c3ccc(Cl)cc3Cl)cc2)[nH]c(=O)n1O | 0.0092 µM | > 10 µM | > 100 µM | 13 µM | > 100 µM | –
37 | Cc1cc(-c2cccc(Cc3cc(=O)n(O)c(=O)[nH]3)c2)ccc1F | 0.0088 µM | > 10 µM | > 100 µM | 12 µM | 37 µM | –
38 | CCOCn1c(Cc2ccc(-c3ccc(Cl)c(F)c3)cc2)cc(=O)n(O)c1=O | 0.43 µM | – | – | – | – | –
39 | CC(C)c1c(Cc2ccccc2)n(CCCc2ccc(F)cc2)c(=O)n(O)c1=O | 3.8 µM | – | – | – | – | –
40 | CCOCn1c(Cc2ccc(F)cc2)c(C(C)C)c(=O)n(O)c1=O | > 25 µM | – | – | – | – | –
41 | COn1c(=O)c(C(C)C)c(Cc2ccccc2)n(COCc2ccc(F)cc2)c1=O | 11 µM | – | – | – | – | –
42 | O=c1cc(Cc2ccc(-c3ccc(C(F)(F)F)cc3)cc2)[nH]c(=O)n1O | 0.047 µM | > 10 µM | > 100 µM | 16 µM | > 100 µM | –
43 | CCOCn1c(Cc2ccc(-c3ccc(C#N)cc3)cc2)c(C)c(=O)n(O)c1=O | 5.2 µM | – | – | – | – | –
44 | O=c1cc(Cc2cccc(-c3cccc(F)c3)c2)[nH]c(=O)n1O | 0.018 µM | > 10 µM | > 100 µM | 9.9 µM | 14 µM | –
45 | O=c1cc(Cc2ccc(-c3cccc(F)c3)cc2)[nH]c(=O)n1O | 0.028 µM | > 10 µM | > 100 µM | 12 µM | 24 µM | –
46 | O=c1cc(Cc2cccc(-c3cc(Cl)cc(C(F)(F)F)c3)c2)[nH]c(=O)n1O | 0.038 µM | > 10 µM | > 100 µM | 20 µM | > 100 µM | –
47 | CC(C)c1c(Cc2ccccc2)n(COCc2ccccc2)c(=O)n(O)c1=O | 2.5 µM | – | – | – | – | –
48 | Cc1cc(-c2ccc(Cc3cc(=O)n(O)c(=O)[nH]3)cc2)ccc1F | 0.011 µM | > 10 µM | > 100 µM | > 20 µM | > 100 µM | –
